Laboratory results from PMC8800389 (Neuron, 2020).
Residue numbers refer to the chain shown, from its start.

Key:
PPIL1 = biological target: T1, PPIL1 (Homo sapiens, UniProt Q9Y3C6); type: biochemical; conditions: catalytic concentrations of PPIL1 WT, 25 mM sodium phosphate, 100 mM NaCl, 1 mM dithiothreitol, 5% D2O, pH 7.0, 950 MHz; Figure S6I
T1 sequence (Q9Y3C6 1-166): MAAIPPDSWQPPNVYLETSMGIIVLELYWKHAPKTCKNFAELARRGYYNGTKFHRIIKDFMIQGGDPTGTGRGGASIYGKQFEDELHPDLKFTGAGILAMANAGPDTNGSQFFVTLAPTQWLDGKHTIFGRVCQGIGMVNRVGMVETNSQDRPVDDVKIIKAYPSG
Method in brief: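 Substrate: uniformly 15N-labeled PRP17 peptide (residues 84–101), made as a His-SUMO fusion in BL21(DE3) in 15N minimal medium. Induction was 1 mM IPTG, 37 °C, 8 h. Ni-NTA, SUMO protease cleavage (30 °C, 6 h) and C18 reverse-phase HPLC followed, then lyophilisation. ZZ mixing times 120 (×2), 150, 200, 250 (×2), 350, 450, 600 and 750 ms on a TXO cryoprobe.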

[1] = cis/trans conformation of the PRP17 Gly94-Pro95 bond by 1H-13C HSQC; type: physicochemical; conditions: 500 μM peptide in PBS (pH 7.4), 5 % v/v D2O, 750 MHz
[2] = biological target: T2, PPIL1 p.T107A, purified recombinant (human, UniProt Q9Y3C6 1-166, p.T107A); assay: SPR
T2 sequence (looked up): T1 sequence (Q9Y3C6 1-166) with T107A

TYETMFAPEFGPENPFRT
proline isomerization by PPIL1 WT (ZZ exchange) (PPIL1): This was also confirmed

Ac-FAPEFGPENPFRT-NH2
Gly94-Pro95 bond conformation [1]: present in both cis and trans conformations

B1: N-terminal GST tagged SKIP 59–129 (domain or fragment, UniProt Q13573 59-129, looked up)
chain: GDGGAFPEIHVAQYPLDMGRKKKMSNALAIQVDSEGKIKYDAIARQGQSKDKVIYSKYTDLVPKEVMNADD
binding result [2]: binds
